Active and inactive are the calls of the source.
Key:
[1] = test system: Klebsiella oxytoca; test: Antimicrobial activity against extended spectrum beta-lactamase-deficient Klebsiella oxytoca assessed as percent susceptible isolates by CLSI method; format: functional
[2] = test system: Enterobacter cloacae; test: Antimicrobial activity against Enterobacter cloacae assessed as percent susceptible isolates by CLSI method; format: functional
[3] = test system: Klebsiella oxytoca; test: Antimicrobial activity against extended spectrum beta-lactamase-expressing Klebsiella oxytoca assessed as percent susceptible isolates by CLSI method; format: functional
[4] = test system: Citrobacter freundii; test: Antimicrobial activity against Citrobacter freundii assessed as percent susceptible isolates by CLSI method; format: functional
[5] = test system: Escherichia coli; test: Antimicrobial activity against extended spectrum beta-lactamase-expressing Escherichia coli assessed as percent susceptible isolates by CLSI method; format: functional
[6] = test system: Klebsiella pneumoniae; test: Antimicrobial activity against extended spectrum beta-lactamase-deficient Klebsiella pneumoniae assessed as percent susceptible isolates by CLSI method; format: functional
[7] = test system: Klebsiella aerogenes; test: Antimicrobial activity against Enterobacter aerogenes assessed as percent susceptible isolates by CLSI method; format: functional
[8] = test system: Escherichia coli; test: Antimicrobial activity against extended spectrum beta-lactamase-deficient Escherichia coli assessed as percent susceptible isolates by CLSI method; format: functional
[9] = test system: Klebsiella pneumoniae; test: Antimicrobial activity against extended spectrum beta-lactamase-expressing Klebsiella pneumoniae assessed as percent susceptible isolates by CLSI method; format: functional
[10] = test system: Proteus mirabilis; test: Antimicrobial activity against Proteus mirabilis assessed as percent susceptible isolates by CLSI method; format: functional
[11] = test system: Pseudomonas aeruginosa; test: Antimicrobial activity against Pseudomonas aeruginosa assessed as percent susceptible isolates by CLSI method; format: functional
[12] = test system: Enterobacter cloacae; test: Antimicrobial activity against Enterobacter cloacae assessed as percent susceptible isolates by CLSI method in presence of beta-lactamase inhibitor Sulbactam; format: functional
How it was run: (§1)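 Site laboratories identified isolates by their local methods. MICs were read from dehydrated broth microdilution panels, the same panel at all sites, following CLSI procedure. Susceptibility was categorized by CLSI interpretive criteria. QC ran daily at each site with E. coli ATCC 25922, K. pneumoniae ATCC 700603 and P. aeruginosa ATCC 27853.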

[13] = test system: Pseudomonas aeruginosa; test: Antimicrobial activity against Pseudomonas aeruginosa assessed as percent susceptible isolates by CLSI method in presence of beta-lactamase inhibitor Sulbactam; format: functional, organism-based; how it was run: as §1
[14] = test system: Escherichia coli; test: Antimicrobial activity against extended spectrum beta-lactamase-expressing Escherichia coli assessed as percent susceptible isolates by CLSI method in presence of beta-lactamase inhibitor Sulbactam; format: functional
How it was run: (§2)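 ESBL status was assigned when the ceftazidime or cefotaxime MIC fell at least eightfold (three doubling dilutions) with clavulanic acid, compared with the drug alone. Isolates were identified locally at each site. MICs came from uniform dehydrated broth microdilution panels under CLSI procedure, with susceptibility by CLSI criteria. Daily QC used E. coli ATCC 25922, K. pneumoniae ATCC 700603 (ESBL-positive) and P. aeruginosa ATCC 27853.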

[15] = test system: Klebsiella pneumoniae; test: Antimicrobial activity against extended spectrum beta-lactamase-deficient Klebsiella pneumoniae assessed as percent susceptible isolates by CLSI method in presence of beta-lactamase inhibitor Sulbactam; format: functional; how it was run: as §2
[16] = test system: Klebsiella oxytoca; test: Antimicrobial activity against extended spectrum beta-lactamase-deficient Klebsiella oxytoca assessed as percent susceptible isolates by CLSI method in presence of beta-lactamase inhibitor Sulbactam; format: functional; how it was run: as §2
[17] = test system: Klebsiella oxytoca; test: Antimicrobial activity against extended spectrum beta-lactamase-expressing Klebsiella oxytoca assessed as percent susceptible isolates by CLSI method in presence of beta-lactamase inhibitor Sulbactam; format: functional; how it was run: as §2
[18] = test system: Proteus mirabilis; test: Antimicrobial activity against Proteus mirabilis assessed as percent susceptible isolates by CLSI method in presence of beta-lactamase inhibitor Sulbactam; format: functional; how it was run: as §1
[19] = test system: Klebsiella pneumoniae; test: Antimicrobial activity against extended spectrum beta-lactamase-expressing Klebsiella pneumoniae assessed as percent susceptible isolates by CLSI method in presence of beta-lactamase inhibitor Sulbactam; format: functional; how it was run: as §2
[20] = test system: Klebsiella aerogenes; test: Antimicrobial activity against Enterobacter aerogenes assessed as percent susceptible isolates by CLSI method in presence of beta-lactamase inhibitor Sulbactam; format: functional; how it was run: as §1
[21] = test system: Escherichia coli; test: Antimicrobial activity against extended spectrum beta-lactamase-deficient Escherichia coli assessed as percent susceptible isolates by CLSI method in presence of beta-lactamase inhibitor Sulbactam; format: functional; how it was run: as §2
[22] = test system: Citrobacter freundii; test: Antimicrobial activity against Citrobacter freundii assessed as percent susceptible isolates by CLSI method in presence of beta-lactamase inhibitor Sulbactam; format: functional; how it was run: as §1
[23] = test system: Klebsiella oxytoca; test: Antimicrobial activity against extended spectrum beta-lactamase-expressing Klebsiella oxytoca assessed as percent susceptible isolates by CLSI method in presence of beta-lactamase inhibitor tazobactem; format: functional; how it was run: as §2
[24] = test system: Citrobacter freundii; test: Antimicrobial activity against Citrobacter freundii assessed as percent susceptible isolates by CLSI method in presence of beta-lactamase inhibitor tazobactem; format: functional; how it was run: as §1
[25] = test system: Escherichia coli; test: Antimicrobial activity against extended spectrum beta-lactamase-expressing Escherichia coli assessed as percent susceptible isolates by CLSI method in presence of beta-lactamase inhibitor tazobactem; format: functional; how it was run: as §2
[26] = test system: Escherichia coli; test: Antimicrobial activity against extended spectrum beta-lactamase-deficient Escherichia coli assessed as percent susceptible isolates by CLSI method in presence of beta-lactamase inhibitor tazobactem; format: functional; how it was run: as §2
[27] = test system: Proteus mirabilis; test: Antimicrobial activity against Proteus mirabilis assessed as percent susceptible isolates by CLSI method in presence of beta-lactamase inhibitor tazobactem; format: functional; how it was run: as §1
[28] = test system: Klebsiella pneumoniae; test: Antimicrobial activity against extended spectrum beta-lactamase-expressing Klebsiella pneumoniae assessed as percent susceptible isolates by CLSI method in presence of beta-lactamase inhibitor tazobactem; format: functional; how it was run: as §2
[29] = test system: Klebsiella oxytoca; test: Antimicrobial activity against extended spectrum beta-lactamase-deficient Klebsiella oxytoca assessed as percent susceptible isolates by CLSI method in presence of beta-lactamase inhibitor tazobactem; format: functional; how it was run: as §2
[30] = test system: Pseudomonas aeruginosa; test: Antimicrobial activity against Pseudomonas aeruginosa assessed as percent susceptible isolates by CLSI method in presence of beta-lactamase inhibitor tazobactem; format: functional; how it was run: as §1
[31] = test system: Klebsiella pneumoniae; test: Antimicrobial activity against extended spectrum beta-lactamase-deficient Klebsiella pneumoniae assessed as percent susceptible isolates by CLSI method in presence of beta-lactamase inhibitor tazobactem; format: functional; how it was run: as §2
[32] = test system: Enterobacter cloacae; test: Antimicrobial activity against Enterobacter cloacae assessed as percent susceptible isolates by CLSI method in presence of beta-lactamase inhibitor tazobactem; format: functional; how it was run: as §1
[33] = test system: Klebsiella aerogenes; test: Antimicrobial activity against Enterobacter aerogenes assessed as percent susceptible isolates by CLSI method in presence of beta-lactamase inhibitor tazobactem; format: functional; how it was run: as §1

SMILES | Activity [1] [%] | Activity [2] [%] | Activity [3] [%] | Activity [4] [%] | Activity [5] [%] | Activity [6] [%] | Activity [7] [%] | Activity [8] [%] | Activity [9] [%] | Activity [10] [%] | Activity [11] | further results
C[C@@H](O)[C@H]1C(=O)N2C(C(=O)O)=C(S[C@@H]3CN[C@H](C(=O)Nc4cccc(C(=O)O)c4)C3)[C@H](C)[C@H]12 | 100 | 94 | 100 | 98 | 96 | 99 | 97 | 100 | 86 | 100 | inactive | –
NCC[C@H](O)C(=O)N[C@@H]1C[C@H](N)[C@@H](O[C@H]2O[C@H](CN)[C@@H](O)[C@H](O)[C@H]2O)[C@H](O)[C@H]1O[C@H]1O[C@H](CO)[C@@H](O)[C@H](N)[C@H]1O [AMIKACIN] | 100 | 92 | 86 | 84 | 87 | 99 | 83 | 98 | 73 | 92 | 85% | –
CC1(C)S[C@@H]2[C@H](NC(=O)[C@H](N)c3ccccc3)C(=O)N2[C@H]1C(=O)O [AMPICILLIN] | – | – | – | – | – | – | – | – | – | – | – | Activity [12]: 17%; Activity [13]: inactive; Activity [14]: 5%; Activity [15]: 76%; Activity [16]: 76%; Activity [17]: 5%; Activity [18]: 72%; Activity [19]: 6%; Activity [20]: 31%; Activity [21]: 43%; Activity [22]: 37%
CO/N=C(\C(=O)N[C@@H]1C(=O)N2C(C(=O)O)=C(COC(C)=O)CS[C@H]12)c1csc(N)n1 [CEFOTAXIME] | 97 | 49 | 14 | 43 | 5 | 97 | 48 | 97 | 9 | 77 | 14% | –
CO[C@@]1(NC(=O)Cc2cccs2)C(=O)N2C(C(=O)O)=C(COC(N)=O)CS[C@@H]21 [CEFOXITIN] | 97 | 7 | 64 | 16 | 66 | 87 | 22 | 89 | 61 | 95 | inactive | –
CC(C)(O/N=C(\C(=O)N[C@@H]1C(=O)N2C(C(=O)[O-])=C(C[n+]3ccccc3)CS[C@H]12)c1csc(N)n1)C(=O)O [CEFTAZIDIME] | 97 | 53 | 27 | 43 | 29 | 97 | 46 | 95 | 20 | 89 | 66% | –
CO/N=C(\C(=O)N[C@@H]1C(=O)N2C(C(=O)O)=C(CSc3nc(=O)c(O)nn3C)CS[C@H]12)c1csc(N)n1 [CEFTRIAXONE] | 97 | 48 | 9 | 45 | 4 | 97 | 55 | 96 | 10 | 77 | 19% | –
C[C@@H](O)[C@H]1C(=O)N2C(C(=O)O)=C(SCCNC=N)C[C@H]12 [IMIPENEM ANHYDROUS] | 100 | 98 | 100 | 100 | 98 | 100 | 97 | 100 | 97 | 100 | 71% | –
C[C@H]1COc2c(N3CCN(C)CC3)c(F)cc3c(=O)c(C(=O)O)cn1c23.C[C@H]1COc2c(N3CCN(C)CC3)c(F)cc3c(=O)c(C(=O)O)cn1c23.O [LEVOFLOXACIN] | 97 | 79 | 41 | 77 | 21 | 94 | 83 | 72 | 43 | 84 | 73% | –
CCN1CCN(C(=O)N[C@@H](C(=O)N[C@@H]2C(=O)N3[C@@H]2SC(C)(C)[C@@H]3C(=O)O)c2ccccc2)C(=O)C1=O [PIPERACILLIN] | – | – | – | – | – | – | – | – | – | – | – | Activity [23]: 68%; Activity [24]: 71%; Activity [25]: 83%; Activity [26]: 94%; Activity [27]: 97%; Activity [28]: 57%; Activity [29]: 100%; Activity [30]: 81%; Activity [31]: 94%; Activity [32]: 71%; Activity [33]: 69%
